This passage reports Kd results from PMC8144927 (Virology, 2021).

For the test, the target named is angiotensin-converting enzyme 2 (ACE2) (Homo sapiens, UniProt Q9BYF1). As to the kind of experiment: SPR. The format is binding. The essentials:
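Nitrilotriacetic acid (NTA) sensor chip surface primed and charged with Ni2+ by sequential injection of 200 mM imidazole and 40 mM NiCl2. His6-tagged ACE2 protein at 20 μg/mL captured on the chip, with test compound as analyte. Supporting ACE2h cell membrane chromatography: 10.0 mm × 2.0 mm column, 37 °C, 0.2 mL/min, 2 mM phosphate-buffered saline (pH 7.4), detection at 284 nm.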

Sequence of angiotensin-converting enzyme 2 (ACE2) (Q9BYF1 18-805): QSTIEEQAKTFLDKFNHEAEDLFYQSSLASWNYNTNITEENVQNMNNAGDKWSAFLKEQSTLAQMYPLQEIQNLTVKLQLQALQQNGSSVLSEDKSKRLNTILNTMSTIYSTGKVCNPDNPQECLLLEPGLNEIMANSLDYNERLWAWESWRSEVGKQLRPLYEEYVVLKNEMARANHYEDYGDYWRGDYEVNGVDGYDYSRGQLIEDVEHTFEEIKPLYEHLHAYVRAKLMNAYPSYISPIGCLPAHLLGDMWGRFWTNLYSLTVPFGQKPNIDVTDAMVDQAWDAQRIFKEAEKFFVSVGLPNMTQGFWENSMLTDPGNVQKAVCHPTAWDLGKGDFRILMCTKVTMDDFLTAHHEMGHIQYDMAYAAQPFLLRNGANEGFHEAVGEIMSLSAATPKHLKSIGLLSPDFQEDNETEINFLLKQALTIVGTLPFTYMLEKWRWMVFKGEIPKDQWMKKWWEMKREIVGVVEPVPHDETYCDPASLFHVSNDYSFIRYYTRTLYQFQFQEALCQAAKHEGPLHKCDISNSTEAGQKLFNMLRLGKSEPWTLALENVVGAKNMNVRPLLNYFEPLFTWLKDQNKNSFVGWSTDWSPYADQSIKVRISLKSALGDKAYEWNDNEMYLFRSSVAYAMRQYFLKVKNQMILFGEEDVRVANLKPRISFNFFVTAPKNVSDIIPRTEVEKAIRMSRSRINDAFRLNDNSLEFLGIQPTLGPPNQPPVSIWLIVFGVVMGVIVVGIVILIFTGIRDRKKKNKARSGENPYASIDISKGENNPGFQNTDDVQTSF

What is called Kd is the constant that tells how readily two partners part at equilibrium. The low end stands for higher affinity, the high end for lower affinity. On to `CN1CCCC(n2nc(Cc3ccc(Cl)cc3)c3ccccc3c2=O)CC1` (stereo not shown) [azelastine], for which the Kd amounted to 258 nM.
